# Activity calls are given as the source filed them. The calls are words filed in the database; no cut-off is given here.
# Tested on: MV4-11
# Experiment: Anti-proliferative activity against human MV4-11 cells harboring MLL fusion protein assessed as inhibition of cell viability upto 120 uM for 72 hrs by MTT assay
# Format: functional, cell-based
# In short: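 MV4-11 MLL-fusion leukemia cells are exposed to compound across a concentration range for 72 h. Growth is read out by MTT assay, with three replicates.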
row,Compound,Activity
1,C=CC(=O)N1CCC(C(=O)OCC)(c2ccccc2)CC1,Active

# Target: Histone-lysine N-methyltransferase 2A (Homo sapiens, UniProt Q03164)
# Sequence (Q03164 1-2718 limits assumed): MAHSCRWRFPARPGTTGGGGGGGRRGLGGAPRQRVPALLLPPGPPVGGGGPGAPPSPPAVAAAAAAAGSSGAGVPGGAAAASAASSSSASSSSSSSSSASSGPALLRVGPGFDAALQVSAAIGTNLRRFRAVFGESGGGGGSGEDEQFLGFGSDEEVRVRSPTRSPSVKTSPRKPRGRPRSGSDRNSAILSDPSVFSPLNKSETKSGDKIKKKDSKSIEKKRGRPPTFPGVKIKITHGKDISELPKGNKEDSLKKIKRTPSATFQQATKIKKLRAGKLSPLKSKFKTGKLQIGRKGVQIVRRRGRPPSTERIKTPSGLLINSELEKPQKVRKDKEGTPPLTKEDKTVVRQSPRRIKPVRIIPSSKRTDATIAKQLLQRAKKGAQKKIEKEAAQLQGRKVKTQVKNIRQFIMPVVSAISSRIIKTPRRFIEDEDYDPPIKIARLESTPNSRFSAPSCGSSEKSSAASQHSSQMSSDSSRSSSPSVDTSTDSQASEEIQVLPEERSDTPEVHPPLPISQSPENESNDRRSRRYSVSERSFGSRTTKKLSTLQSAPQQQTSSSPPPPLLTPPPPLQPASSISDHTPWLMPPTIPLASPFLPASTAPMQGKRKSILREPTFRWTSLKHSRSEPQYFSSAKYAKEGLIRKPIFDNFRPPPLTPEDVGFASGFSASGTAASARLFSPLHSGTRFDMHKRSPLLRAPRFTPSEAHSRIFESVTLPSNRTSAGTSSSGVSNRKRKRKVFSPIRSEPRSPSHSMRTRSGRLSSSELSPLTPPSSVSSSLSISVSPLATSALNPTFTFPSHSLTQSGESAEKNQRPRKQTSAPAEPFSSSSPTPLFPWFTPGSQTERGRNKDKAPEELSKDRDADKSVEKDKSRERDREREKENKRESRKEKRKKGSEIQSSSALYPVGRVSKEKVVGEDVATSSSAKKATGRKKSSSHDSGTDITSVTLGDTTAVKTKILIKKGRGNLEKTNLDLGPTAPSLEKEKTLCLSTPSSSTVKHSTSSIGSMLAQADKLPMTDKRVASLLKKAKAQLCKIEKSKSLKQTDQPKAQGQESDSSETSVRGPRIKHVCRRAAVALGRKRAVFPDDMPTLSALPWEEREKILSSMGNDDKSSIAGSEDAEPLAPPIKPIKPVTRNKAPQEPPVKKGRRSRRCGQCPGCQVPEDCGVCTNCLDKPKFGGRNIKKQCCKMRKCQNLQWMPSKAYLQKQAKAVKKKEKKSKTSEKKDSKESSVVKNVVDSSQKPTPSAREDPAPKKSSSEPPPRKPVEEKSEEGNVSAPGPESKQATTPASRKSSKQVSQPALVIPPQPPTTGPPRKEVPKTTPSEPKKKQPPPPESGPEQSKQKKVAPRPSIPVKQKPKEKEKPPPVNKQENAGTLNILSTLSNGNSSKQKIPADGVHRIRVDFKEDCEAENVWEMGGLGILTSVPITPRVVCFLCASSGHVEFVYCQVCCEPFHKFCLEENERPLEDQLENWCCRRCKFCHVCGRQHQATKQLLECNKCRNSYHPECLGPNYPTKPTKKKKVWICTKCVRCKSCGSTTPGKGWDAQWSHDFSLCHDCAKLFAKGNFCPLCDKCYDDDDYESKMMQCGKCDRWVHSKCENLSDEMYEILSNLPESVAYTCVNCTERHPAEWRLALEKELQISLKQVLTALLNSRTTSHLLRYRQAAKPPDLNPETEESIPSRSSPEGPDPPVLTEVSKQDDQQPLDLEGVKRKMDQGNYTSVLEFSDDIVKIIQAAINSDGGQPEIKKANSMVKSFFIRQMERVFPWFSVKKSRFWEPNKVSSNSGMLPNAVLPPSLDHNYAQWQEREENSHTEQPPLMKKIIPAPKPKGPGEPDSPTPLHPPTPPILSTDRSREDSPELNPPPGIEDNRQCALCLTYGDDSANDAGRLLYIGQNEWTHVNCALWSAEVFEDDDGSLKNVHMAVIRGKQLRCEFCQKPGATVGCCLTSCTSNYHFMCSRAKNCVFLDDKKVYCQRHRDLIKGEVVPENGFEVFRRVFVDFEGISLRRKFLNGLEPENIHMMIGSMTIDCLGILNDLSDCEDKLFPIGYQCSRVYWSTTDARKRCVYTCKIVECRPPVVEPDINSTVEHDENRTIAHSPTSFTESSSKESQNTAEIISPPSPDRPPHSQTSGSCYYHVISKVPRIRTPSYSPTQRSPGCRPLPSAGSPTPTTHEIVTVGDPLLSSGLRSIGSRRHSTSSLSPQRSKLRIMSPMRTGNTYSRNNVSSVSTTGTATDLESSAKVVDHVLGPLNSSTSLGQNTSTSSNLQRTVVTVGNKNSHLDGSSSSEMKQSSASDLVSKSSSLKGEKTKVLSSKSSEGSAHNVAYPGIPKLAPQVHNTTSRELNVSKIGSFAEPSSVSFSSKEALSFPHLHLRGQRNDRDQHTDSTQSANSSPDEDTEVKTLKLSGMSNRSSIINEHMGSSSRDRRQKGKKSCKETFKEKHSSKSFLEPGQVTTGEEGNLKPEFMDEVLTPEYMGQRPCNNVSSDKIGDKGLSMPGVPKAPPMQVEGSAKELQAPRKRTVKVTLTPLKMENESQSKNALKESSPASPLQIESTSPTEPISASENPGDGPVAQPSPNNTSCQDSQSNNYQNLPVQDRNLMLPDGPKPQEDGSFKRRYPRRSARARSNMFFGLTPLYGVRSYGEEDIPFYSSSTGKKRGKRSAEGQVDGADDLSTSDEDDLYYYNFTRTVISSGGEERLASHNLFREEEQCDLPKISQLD
# Sequence (Q03164 2719-3969 limits assumed): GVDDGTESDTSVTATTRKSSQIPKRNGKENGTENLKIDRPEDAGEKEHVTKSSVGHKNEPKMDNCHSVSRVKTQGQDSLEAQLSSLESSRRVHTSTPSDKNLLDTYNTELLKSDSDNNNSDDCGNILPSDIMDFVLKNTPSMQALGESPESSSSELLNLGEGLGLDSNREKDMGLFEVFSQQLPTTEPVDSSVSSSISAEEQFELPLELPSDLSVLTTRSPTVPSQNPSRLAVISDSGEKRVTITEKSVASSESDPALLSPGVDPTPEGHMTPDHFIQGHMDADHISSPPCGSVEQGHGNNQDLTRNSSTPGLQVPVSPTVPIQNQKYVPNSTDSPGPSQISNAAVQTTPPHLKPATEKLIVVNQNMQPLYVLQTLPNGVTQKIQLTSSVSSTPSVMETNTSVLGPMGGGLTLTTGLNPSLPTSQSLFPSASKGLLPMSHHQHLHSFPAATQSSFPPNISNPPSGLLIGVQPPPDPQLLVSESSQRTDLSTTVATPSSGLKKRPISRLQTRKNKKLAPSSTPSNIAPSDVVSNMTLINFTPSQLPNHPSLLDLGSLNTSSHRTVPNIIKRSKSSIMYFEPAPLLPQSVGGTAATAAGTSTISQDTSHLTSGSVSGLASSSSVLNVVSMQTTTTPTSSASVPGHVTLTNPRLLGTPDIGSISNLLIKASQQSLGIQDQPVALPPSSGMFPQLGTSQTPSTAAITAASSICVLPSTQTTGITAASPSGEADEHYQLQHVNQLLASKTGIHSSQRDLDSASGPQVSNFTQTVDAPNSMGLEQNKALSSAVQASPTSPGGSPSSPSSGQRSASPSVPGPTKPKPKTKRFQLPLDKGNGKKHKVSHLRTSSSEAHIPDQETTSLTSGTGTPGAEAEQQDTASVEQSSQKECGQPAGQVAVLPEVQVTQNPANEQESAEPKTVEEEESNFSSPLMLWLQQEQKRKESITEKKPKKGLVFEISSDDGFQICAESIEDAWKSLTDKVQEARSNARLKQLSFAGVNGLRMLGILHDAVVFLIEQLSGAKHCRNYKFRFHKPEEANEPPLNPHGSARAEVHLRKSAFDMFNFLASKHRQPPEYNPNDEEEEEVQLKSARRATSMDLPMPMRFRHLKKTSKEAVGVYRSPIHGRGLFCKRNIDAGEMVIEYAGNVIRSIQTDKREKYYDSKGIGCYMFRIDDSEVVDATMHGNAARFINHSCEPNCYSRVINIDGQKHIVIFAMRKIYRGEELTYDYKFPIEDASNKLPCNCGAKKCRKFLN
# Experiment: Inhibition of GST-tagged human MLL1 (1147 to 1203 residues) expressed in Escherichia coli BL21 cells incubated for 30 mins by fluorescence polarization assay
# In short: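 Competition fluorescence polarization assay. CXXC domain protein is held at 2× its own KD. All domains are expressed and purified by the same method. Standard deviations come from three separate measurements.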
row,Compound,IC50
1,C=CC(=O)N1CCC(C(=O)NS(=O)(=O)c2ccc(C)cc2)(c2ccccc2)CC1,136 µM
2,C=CC(=O)N1CCC(C(=O)O)(c2ccc(C)cc2)CC1,495 µM
3,C=CC(=O)N1CCC(C(=O)O)(c2ccc(N(C)C)cc2)CC1,827 µM
4,C=CC(=O)N1CCC(C(=O)NS(=O)(=O)CC)(c2ccccc2)CC1,114 µM
5,C=CC(=O)N1CCC(C(=O)NS(=O)(=O)c2ccc(F)cc2)(c2ccccc2)CC1,74 µM
6,C=CC(=O)N1CCC(C(=O)NS(=O)(=O)c2ccc(OC)cc2)(c2ccccc2)CC1,76 µM
7,C=CC(=O)N1CCC(C(=O)NS(=O)(=O)c2ccc(Cl)cc2)(c2ccccc2)CC1,153 µM
8,C=CC(=O)N1CCC(C(=O)O)(c2cccc(OCC)c2)CC1,51 µM
